Assay results: ChEMBL document CHEMBL1687940, “Quinazoline sulfonamides as dual binders of the proteins B-cell lymphoma 2 and B-cell lymphoma extra long with potent proapoptotic cell-based activity” (J Med Chem, 2011)
Active and inactive are the calls of the source. The calls are words filed in the database; no cut-off is given here.

Legend:
[1] = target: Apoptosis regulator Bcl-2 (Homo sapiens, UniProt P10415); experiment: Displacement of wild type mBimBH3 from human Bcl-2 by solution competition assay
Chain of Apoptosis regulator Bcl-2 (P10415 whole entry): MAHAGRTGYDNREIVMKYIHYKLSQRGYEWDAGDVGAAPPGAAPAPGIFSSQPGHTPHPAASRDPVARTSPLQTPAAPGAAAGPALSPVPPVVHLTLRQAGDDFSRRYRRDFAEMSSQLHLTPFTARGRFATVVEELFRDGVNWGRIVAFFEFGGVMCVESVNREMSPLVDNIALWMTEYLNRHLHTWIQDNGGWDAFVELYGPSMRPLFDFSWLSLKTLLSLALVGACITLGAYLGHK

Bcl-2-like protein 2 = target: T1, Bcl-2-like protein 2 (Homo sapiens, UniProt Q92843); experiment: Displacement of wild type mBimBH3 from human Bcl-w by solution competition assay
T1 sequence (Q92843 whole entry): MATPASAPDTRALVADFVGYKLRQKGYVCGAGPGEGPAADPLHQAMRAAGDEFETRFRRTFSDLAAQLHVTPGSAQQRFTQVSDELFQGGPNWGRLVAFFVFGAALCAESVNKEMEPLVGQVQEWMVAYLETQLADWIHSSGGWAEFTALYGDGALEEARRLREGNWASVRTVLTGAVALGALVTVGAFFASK

MEF [2] = experiment: Cytotoxicity against mouse MEF cells expressing mcl-1 fl/fl after 24 hrs by Cell titer glo assay in presence of 1% serum; assay type: functional, cell-based
Procedure, shortened: (§1)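 Wild-type (mcl-1 fl/fl) or Mcl-1-deficient mouse embryonic fibroblasts kept in high-glucose DME with asparagine, 2-mercaptoethanol and 10% FCS. Exposed to compound 24 h in medium with 1% or 10% FCS. […] Means ± SEM of three independent experiments.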

MEF [3] = experiment: Cytotoxicity against mouse mcl-1 deficient MEF cells after 24 hrs by Cell titer glo assay in presence of 1% serum; assay type: functional, cell-based; procedure, shortened: as §1
MEF [4] = experiment: Cytotoxicity against mouse MEF cells expressing mcl-1 fl/fl after 24 hrs by Cell titer glo assay in presence of 10% serum; assay type: functional, cell-based; procedure, shortened: as §1
MEF [5] = experiment: Cytotoxicity against mouse mcl-1 deficient MEF cells after 24 hrs by Cell titer glo assay in presence of 10% serum; assay type: functional, cell-based; procedure, shortened: as §1
[6] = target: Induced myeloid leukemia cell differentiation protein Mcl-1 (Homo sapiens, UniProt Q07820); experiment: Displacement of wild type mBimBH3 from Mcl-1 by solution competition assay
Chain of Induced myeloid leukemia cell differentiation protein Mcl-1 (Q07820 whole entry): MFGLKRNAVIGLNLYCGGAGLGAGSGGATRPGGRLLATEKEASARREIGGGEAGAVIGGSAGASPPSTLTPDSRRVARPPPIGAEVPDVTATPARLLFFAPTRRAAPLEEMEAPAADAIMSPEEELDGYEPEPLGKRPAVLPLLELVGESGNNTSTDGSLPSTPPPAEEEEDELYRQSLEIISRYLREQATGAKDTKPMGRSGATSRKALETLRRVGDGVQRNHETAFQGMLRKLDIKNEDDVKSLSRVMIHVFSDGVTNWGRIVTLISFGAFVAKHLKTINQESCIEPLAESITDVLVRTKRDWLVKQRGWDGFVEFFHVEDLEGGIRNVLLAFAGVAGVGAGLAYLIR

Bcl-2-like protein 1 [7] = target: T2, Bcl-2-like protein 1 (Homo sapiens, UniProt Q07817); experiment: Binding affinity to Bcl-Xl assessed as association rate constant by surface plasmon resonance assay
T2 sequence (Q07817 whole entry): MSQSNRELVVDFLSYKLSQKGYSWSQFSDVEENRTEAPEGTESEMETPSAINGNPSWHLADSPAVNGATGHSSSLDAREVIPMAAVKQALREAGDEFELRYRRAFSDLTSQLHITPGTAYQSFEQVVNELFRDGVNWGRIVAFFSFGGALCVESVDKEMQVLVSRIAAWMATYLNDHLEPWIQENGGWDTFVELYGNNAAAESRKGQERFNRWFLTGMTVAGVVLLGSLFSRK
Procedure, shortened: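 Biacore SPR direct binding. Anti-GST antibody amine-coupled to CM5 chip (~10000 RU); GST-Bcl-xL captured (~1200 RU), fresh protein each cycle. Compound series injected at 90 μL/min, 25 °C; association 95 s, dissociation 240 s. Phosphate/NaCl/EDTA/Tween buffer with 5% DMSO, pH 7.4. Double referencing and DMSO solvent correction; fit to one-to-one model with mass transport for k_a, k_d.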

MEF [8] = experiment: Cytotoxicity against mouse mcl-1 deficient MEF cells after 24 hrs by Cell titer glo assay in presence of 10% fetal bovine serum; assay type: functional, cell-based; procedure, shortened: as §1
MEF [9] = experiment: Cytotoxicity against mouse MEF cells expressing mcl-1 fl/fl at 10 uM after 24 hrs by Cell titer glo assay in presence of 10% fetal bovine serum; assay type: functional, cell-based
Bcl-2-like protein 1 [10] = target: T2, Bcl-2-like protein 1; experiment: Displacement of biotinylated Bim-BH3 from GST-tagged Bcl-Xl by AlphaScreen competitive assay
Procedure, shortened: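 Titration into a mix of GST-tagged Bcl-xL ΔC25 (0.6 nM final) and biotinylated Bim BH3-26 peptide (5.0 nM final), with anti-GST acceptor and streptavidin donor beads (15 μg/mL each). Protein–acceptor and peptide–donor pairs were preincubated 30 min, then added in turn, 4 h at room temperature. DMSO 1.0% final.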

[11] = Cytotoxicity against human NCI-H146 after 48 hrs by MTS assay in presence of 10% human serum; assay type: functional; settings: NCI-H146, 48 h
Procedure, shortened: (§2)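 Treated 48 h in medium with 10% human serum. Each concentration run in duplicate, at least three separate times. Viability read by MTS proliferation assay.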

NCI-H889 = experiment: Cytotoxicity against human NCI-H889 after 48 hrs by MTS assay in presence of 10% human serum; assay type: functional, cell-based; settings: NCI-H889, 48 h; procedure, shortened: as §2
NCI-H1963 = experiment: Cytotoxicity against human NCI-H1963 after 48 hrs by MTS assay in presence of 10% human serum; assay type: functional, cell-based; settings: NCI-H1963, 48 h; procedure, shortened: as §2
MEF [12] = experiment: Cytotoxicity against mouse MEF cells expressing mcl-1 fl/fl after 24 hrs by Cell titer glo assay in presence of 10% fetal bovine serum; assay type: functional, cell-based; procedure, shortened: as §1

Row | IC50 [1] [nM] | IC50 (Bcl-2-like protein 2) [nM] | IC50 [6] [nM] | Ka (Bcl-2-like protein 1 [7]) [×10⁵ /M/s] | IC50 (Bcl-2-like protein 1 [10]) [nM] | SMILES | EC50 (MEF [2]) [nM] | EC50 (MEF [3]) [nM] | EC50 (MEF [4]) [nM] | EC50 (MEF [5]) [nM] | EC50 (MEF [8]) [nM] | Activity (MEF [9]) | EC50 [11] [nM] | EC50 (NCI-H889) [nM] | EC50 (NCI-H1963) [nM] | EC50 (MEF [12]) [nM]
1 | 5 | 275 | > 1000 |  |  | CN(C)CC[C@H](CSc1ccccc1)Nc1ccc(S(=O)(=O)Nc2ncnc3cc(N4CCN(CC5=C(c6ccc(Cl)cc6)CCC(C)(C)C5)CC4)ccc23)cc1S(=O)(=O)C(F)(F)F | 2650 | 11.6 | 5460 | 37.2 |  |  |  |  |  | 
2 | 84 | > 1000 | > 1000 |  |  | CC1(C)CCC(c2ccc(Cl)cc2)=C(CN2CCN(c3ccc4c(NS(=O)(=O)c5ccc(N[C@H](CCN6CCOCC6)CSc6ccccc6)c(S(=O)(=O)C(F)(F)F)c5)ncnc4c3)CC2)C1 | > 10000 | 37.2 | > 10000 | 328 |  |  |  |  |  | 
3 | 21 | > 1000 | > 1000 |  |  | CC1(C)CCC(c2ccc(Cl)cc2)=C(CN2CCN(c3ccc4c(NS(=O)(=O)c5ccc(N[C@H](CCN6CCOCC6)CSc6ccccc6)c([N+](=O)[O-])c5)ncnc4c3)CC2)C1 | > 10000 | 38 | > 10000 | 222 |  |  |  |  |  | 
4 |  |  |  | 7.9 |  | CN(C)CC[C@H](CSc1ccccc1)Nc1ccc(S(=O)(=O)NC(=O)c2ccc(N3CCN(Cc4ccccc4-c4ccc(Cl)cc4)CC3)cc2)cc1[N+](=O)[O-] [ABT 737] | > 10000 | 2.03 | > 10000 | 51 | 51 | inactive |  |  |  | 
5 |  |  |  |  | 1500 | O=C(NS(=O)(=O)c1ccc(NCCSc2ccccc2)c([N+](=O)[O-])c1)c1ccc(-c2ccc(F)cc2)cc1 |  |  |  |  |  |  |  |  |  | 
6 | 81 | > 1000 | > 1000 |  |  | O=S(=O)(Nc1ncnc2cc(N3CCN(Cc4ccccc4-c4ccc(Cl)cc4)CC3)ccc12)c1ccc(N[C@H](CCN2CCOCC2)CSc2ccccc2)c(S(=O)(=O)C(F)(F)F)c1 | > 10000 | 22.4 | > 10000 | 149 |  |  | 630 | 820 | 400 | 
7 | 21 | > 1000 | > 1000 |  |  | O=[N+]([O-])c1cc(S(=O)(=O)Nc2ncnc3cc(N4CCN(Cc5ccccc5-c5ccc(Cl)cc5)CC4)ccc23)ccc1N[C@H](CCN1CCOCC1)CSc1ccccc1 | > 10000 | 24.8 | > 10000 | 190 |  |  | 3700 | 1300 | 1400 | 
8 | 8.7 | 440 | > 1000 | 1.9 |  | CN(C)CC[C@H](CSc1ccccc1)Nc1ccc(S(=O)(=O)Nc2ncnc3cc(N4CCN(Cc5ccccc5-c5ccc(Cl)cc5)CC4)ccc23)cc1[N+](=O)[O-] | 1680 | 40 | 5820 | 110 | 110 |  | 610 | 210 | 170 | 5800
9 |  |  |  |  |  | CC1(C)CCC(c2ccc(Cl)cc2)=C(CN2CCN(c3ccc(C(=O)NS(=O)(=O)c4ccc(N[C@H](CCN5CCOCC5)CSc5ccccc5)c(S(=O)(=O)C(F)(F)F)c4)cc3)CC2)C1 [NAVITOCLAX] |  |  |  |  |  |  | 80 | 120 | 51 | 
10 | 12 | 540 | > 1000 |  |  | CN(C)CC[C@H](CSc1ccccc1)Nc1ccc(S(=O)(=O)Nc2ncnc3cc(N4CCN(CC5=C(c6ccc(Cl)cc6)CCC(C)(C)C5)CC4)ccc23)cc1[N+](=O)[O-] | 1610 | 16 | 4300 | 61 |  |  |  |  |  | 
11 | 13 | 245 | > 1000 |  |  | CN(C)CC[C@H](CSc1ccccc1)Nc1ccc(S(=O)(=O)Nc2ncnc3cc(N4CCN(Cc5ccccc5-c5ccc(Cl)cc5)CC4)ccc23)cc1S(=O)(=O)C(F)(F)F |  |  |  |  |  |  |  |  |  | 
